According to ChEMBL document CHEMBL5528013 (Eur J Med Chem, 2024):
Calls of active or inactive are those of the source. The rule behind the calls is not given here.

Legend:
MOLM-14 [1] = test: Antiproliferative activity against human MOLM-14 cells assessed as inhibition of cell growth incubated for 72 hrs by resazurin dye based assay; format: functional; conditions: MOLM-14, 72 h
Procedure, shortened: (§1)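 Logarithmic-phase cells were seeded at 5000 per well and treated 24 h later, in triplicate, with various concentrations for 72 h. MOLM14 lines were grown in RPMI with 10 % FBS, and other lines per provider instructions, all at 37 °C and 5 % CO2. Resazurin was then added for 4–6 h and fluorescence read. GI50 was taken from percent growth versus DMSO control, fitted with a variable-slope normalized-response model; at least three runs.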

MOLM-14 [2] = test: Antiproliferative activity against human MOLM-14 cells harboring FLT3-D835Y mutant assessed as inhibition of cell growth incubated for 72 hrs by resazurin dye based assay; format: functional; conditions: MOLM-14, 72 h; procedure, shortened: as §1
MOLM-14 [3] = format: functional, cell-based; conditions: Homo sapiens, MOLM-14, 72 h
K562 = test: Antiproliferative activity against human K562 cells assessed as inhibition of cell growth incubated for 72 hrs by resazurin dye based assay; format: functional; conditions: K562, 72 h; procedure, shortened: as §1
MDA-MB-231 = test: Antiproliferative activity against human MDA-MB-231 cells lacking FLT3 activating mutations assessed as inhibition of cell growth incubated for 72 hrs by resazurin dye based assay; format: functional; conditions: MDA-MB-231, 72 h; procedure, shortened: as §1
[4] = Cytotoxicity against HEK293 cells lacking FLT3 activating mutations assessed as inhibition of cell growth incubated for 72 hrs by resazurin dye based assay; format: toxicity; conditions: human; procedure, shortened: as §1
[5] = molecular target: T1, Receptor-type tyrosine-protein kinase FLT3 (Homo sapiens, UniProt P36888); test: Inhibition of FLT3 (unknown origin) by bioluminescent ADP-Glo assay
T1 sequence (P36888 whole entry): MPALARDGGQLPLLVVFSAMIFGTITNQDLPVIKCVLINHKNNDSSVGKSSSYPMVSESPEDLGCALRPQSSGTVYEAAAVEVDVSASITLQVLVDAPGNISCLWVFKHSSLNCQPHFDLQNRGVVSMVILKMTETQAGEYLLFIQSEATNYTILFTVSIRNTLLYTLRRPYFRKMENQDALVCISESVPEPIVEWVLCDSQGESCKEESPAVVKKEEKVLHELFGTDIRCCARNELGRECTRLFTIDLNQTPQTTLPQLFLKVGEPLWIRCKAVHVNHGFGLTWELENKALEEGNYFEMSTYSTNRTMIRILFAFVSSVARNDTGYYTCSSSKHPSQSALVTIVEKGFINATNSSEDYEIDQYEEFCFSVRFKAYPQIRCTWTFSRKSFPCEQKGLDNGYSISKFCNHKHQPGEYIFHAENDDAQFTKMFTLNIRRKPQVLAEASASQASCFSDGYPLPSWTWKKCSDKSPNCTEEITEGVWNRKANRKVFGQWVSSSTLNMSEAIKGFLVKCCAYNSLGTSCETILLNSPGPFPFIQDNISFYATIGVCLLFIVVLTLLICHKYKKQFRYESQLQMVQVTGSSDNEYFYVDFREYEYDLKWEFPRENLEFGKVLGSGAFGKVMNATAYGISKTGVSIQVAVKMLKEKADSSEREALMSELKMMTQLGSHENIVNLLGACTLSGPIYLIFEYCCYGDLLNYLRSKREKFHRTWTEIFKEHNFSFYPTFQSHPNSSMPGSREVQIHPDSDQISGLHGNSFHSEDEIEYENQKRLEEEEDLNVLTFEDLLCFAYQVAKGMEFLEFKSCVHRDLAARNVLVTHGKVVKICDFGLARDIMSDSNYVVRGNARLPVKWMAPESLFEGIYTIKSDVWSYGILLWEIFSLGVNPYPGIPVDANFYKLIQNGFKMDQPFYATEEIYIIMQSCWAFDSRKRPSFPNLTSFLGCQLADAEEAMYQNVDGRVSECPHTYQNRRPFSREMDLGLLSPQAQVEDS

MOLM-14 [6] = test: Inhibition of ERK phosphorylation in human MOLM-14 cells at 1 times IC50 incubated for 2 hrs by Western blot analysis; format: cell-based
MOLM-14 [7] = test: Inhibition of ERK phosphorylation in human MOLM-14 cells at 10 times IC50 incubated for 2 hrs by Western blot analysis relative to control; format: cell-based
MOLM-14 [8] = test: Inhibition of ERK phosphorylation in human MOLM-14 cells harboring FLT3 D835Y mutant at 1 times IC50 incubated for 2 hrs by Western blot analysis; format: cell-based
MOLM-14 [9] = format: cell-based; conditions: Homo sapiens, time 2.0 hrs
MOLM-14 [10] = test: Inhibition of ERK phosphorylation in human MOLM-14 cells harboring FLT3 D835Y mutant at 10 times IC50 incubated for 2 hrs by Western blot analysis relative to control; format: cell-based
[11] = molecular target: High affinity nerve growth factor receptor (Homo sapiens) (UniProt P04629); test: Inhibition of TRKA (unknown origin) at 4.5 nM incubated for 1 hr by KINOMEscan analysis relative to control
Procedure, shortened: (§2)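 Competition binding panel: DNA-tagged kinases combined with beads carrying immobilized biotinylated ligand and test compound in binding buffer (20 % SeaBlock, 0.17x PBS, 0.05 % Tween 20, 6 mM DTT). Compound diluted from 100x DMSO stocks. Incubated 1 h at room temperature with shaking, then washed. Bound kinase eluted with non-biotinylated ligand for 30 min. Kinase in eluate quantified by qPCR.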

[12] = molecular target: Mast/stem cell growth factor receptor Kit (Homo sapiens, UniProt P10721); test: Binding affinity to KIT (unknown origin) at 4.5 nM incubated for 1 hr by KINOMEscan analysis; conditions: 0.0045 µM; procedure, shortened: as §2
[13] = molecular target: Receptor-type tyrosine-protein kinase FLT3 (Homo sapiens) (UniProt P36888); conditions: dose 4.5 nM, time 1.0 hrs

High affinity nerve growth factor receptor (Homo sapiens), sequence (P04629 33-796 limits assumed): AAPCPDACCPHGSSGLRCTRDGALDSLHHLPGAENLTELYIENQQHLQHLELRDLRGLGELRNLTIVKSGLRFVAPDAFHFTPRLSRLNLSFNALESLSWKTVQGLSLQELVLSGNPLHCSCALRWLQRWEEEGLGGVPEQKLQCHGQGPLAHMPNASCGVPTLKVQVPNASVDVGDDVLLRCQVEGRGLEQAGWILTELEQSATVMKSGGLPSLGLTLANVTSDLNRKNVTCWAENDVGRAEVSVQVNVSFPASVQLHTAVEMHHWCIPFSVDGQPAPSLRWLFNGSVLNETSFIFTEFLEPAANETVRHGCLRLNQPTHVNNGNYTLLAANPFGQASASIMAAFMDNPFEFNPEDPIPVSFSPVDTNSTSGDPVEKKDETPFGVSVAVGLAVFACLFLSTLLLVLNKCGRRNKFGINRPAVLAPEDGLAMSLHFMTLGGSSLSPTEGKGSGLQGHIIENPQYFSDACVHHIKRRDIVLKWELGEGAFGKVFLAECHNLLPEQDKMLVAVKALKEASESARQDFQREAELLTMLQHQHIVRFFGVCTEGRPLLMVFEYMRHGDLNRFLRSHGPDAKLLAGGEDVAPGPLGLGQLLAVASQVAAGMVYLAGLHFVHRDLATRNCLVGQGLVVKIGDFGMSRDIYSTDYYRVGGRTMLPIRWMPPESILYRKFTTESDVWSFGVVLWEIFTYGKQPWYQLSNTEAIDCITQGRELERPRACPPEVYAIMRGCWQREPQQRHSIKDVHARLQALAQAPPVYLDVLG
Mast/stem cell growth factor receptor Kit, sequence (P10721 whole entry): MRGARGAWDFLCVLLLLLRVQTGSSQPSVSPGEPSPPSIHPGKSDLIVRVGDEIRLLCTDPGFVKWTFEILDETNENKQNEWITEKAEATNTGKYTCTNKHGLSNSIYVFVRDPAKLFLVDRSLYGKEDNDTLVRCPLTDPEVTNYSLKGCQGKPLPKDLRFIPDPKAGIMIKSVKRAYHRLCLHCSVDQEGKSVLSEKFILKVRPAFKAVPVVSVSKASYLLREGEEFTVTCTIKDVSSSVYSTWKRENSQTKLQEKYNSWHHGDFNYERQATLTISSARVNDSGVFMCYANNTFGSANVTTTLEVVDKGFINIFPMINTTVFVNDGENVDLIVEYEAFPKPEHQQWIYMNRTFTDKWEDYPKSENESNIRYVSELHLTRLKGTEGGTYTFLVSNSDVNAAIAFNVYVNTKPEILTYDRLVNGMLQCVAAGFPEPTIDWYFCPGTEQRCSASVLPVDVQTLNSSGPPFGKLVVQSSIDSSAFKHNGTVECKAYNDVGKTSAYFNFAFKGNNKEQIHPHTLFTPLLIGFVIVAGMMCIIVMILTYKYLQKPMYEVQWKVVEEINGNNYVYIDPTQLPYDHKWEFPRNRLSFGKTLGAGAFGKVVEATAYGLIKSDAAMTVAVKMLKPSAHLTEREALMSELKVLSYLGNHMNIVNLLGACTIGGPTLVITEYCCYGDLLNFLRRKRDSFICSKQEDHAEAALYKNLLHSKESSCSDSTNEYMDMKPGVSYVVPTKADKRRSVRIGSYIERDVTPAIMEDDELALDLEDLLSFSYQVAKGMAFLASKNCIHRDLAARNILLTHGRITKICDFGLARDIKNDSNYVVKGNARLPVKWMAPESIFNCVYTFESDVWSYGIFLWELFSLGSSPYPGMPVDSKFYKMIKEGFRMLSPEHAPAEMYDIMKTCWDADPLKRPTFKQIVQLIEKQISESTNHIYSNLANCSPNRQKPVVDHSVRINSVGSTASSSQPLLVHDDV

COc1ccc(Nc2cccc(-c3cnc4cc(-c5cnn(C)c5)ccn34)n2)cc1OC gave an IC50 (MOLM-14 [1]) of 2.49 nM, an IC50 (MOLM-14 [2]) of 4.64 nM and an IC50 (MOLM-14 [3]) of 14 nM. The IC50 (K562) was 969 nM, the IC50 (MDA-MB-231) was > 1000 nM and the IC50 at 72 h [4] was > 1000 nM. For the same compound, the IC50 [5] was 6.63 nM.

Cn1cc(-c2ccn3c(-c4cccc(Nc5ccc(S(C)(=O)=O)cc5)n4)cnc3c2)cn1 showed an IC50 (MOLM-14 [1]) of 4.55 nM, an IC50 (MOLM-14 [2]) of 3.16 nM and an IC50 (MOLM-14 [3]) of 8.34 nM. For the same compound, the IC50 (K562) was > 1000 nM, the IC50 (MDA-MB-231) was > 1000 nM and the IC50 at 72 h [4] was > 1000 nM. The IC50 [5] was 7.94 nM, the inhibition (MOLM-14 [6]) was “Active” and the inhibition (MOLM-14 [7]) was 100%. For the same compound, the inhibition (MOLM-14 [8]) was “Active”, the inhibition (MOLM-14 [9]) was “Active” and the inhibition (MOLM-14 [10]) was 100%. The inhibition [11] was > 65%, the “inhibition (INH)” value [12] was “Not Active” and the inhibition [13] was > 65%.
